Test results published in ChEMBL document CHEMBL1926577, “Novel 1,3,4-heterodiazole analogues: synthesis and in-vitro antitumor activity” (2012).

Columns and labels:
Type in all cases: functional
CCRF-CEM = assay: Growth inhibition of human CCRF-CEM cells at 10 uM after 48 hrs by coulter counter method; details: read-out: GI
How it was run: (§1)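 NCI 60-cell-line panel, single dose. Compound dissolved first in DMSO, then diluted in phosphate-buffered saline so that every final dilution held under 1% DMSO. Duplicate wells received cells at 6 × 10⁴ cells/ml. Controls held PBS/DMSO at the same dilution. Plates were incubated 48 h at 37 °C under 5% CO₂. Cells were then diluted 10-fold in saline and counted on a Coulter counter, with counts corrected for the dilution. Results are given as percent growth inhibition.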

HL-60(TB) = assay: Growth inhibition of human HL-60(TB) cells at 10 uM after 48 hrs by coulter counter method; details: HL-60, 48 h, read-out: GI
How it was run: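 Single-dose screen on the NCI 60-line panel (leukemia subpanel). Compound is dissolved in DMSO and diluted in PBS, with final DMSO below 1%. Duplicate wells hold 6 × 10⁴ cells/ml at 37 °C, 5% CO₂, for 48 h. Cells are counted by Coulter counter after 10-fold saline dilution. Read-out is percent growth versus PBS/DMSO controls, expressed as % growth inhibition.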

K562 = assay: Growth inhibition of human K562 cells at 10 uM after 48 hrs by coulter counter method; details: K562, 48 h, read-out: GI; how it was run: as §1
MOLT-4 = assay: Growth inhibition of human MOLT4 cells at 10 uM after 48 hrs by coulter counter method; details: MOLT-4, 48 h, read-out: GI; how it was run: as §1
SR = assay: Growth inhibition of human SR cells at 10 uM after 48 hrs by coulter counter method; details: read-out: GI; how it was run: as §1
A549 = assay: Growth inhibition of human A549 cells at 10 uM after 48 hrs by coulter counter method; details: A549, 48 h, read-out: GI; how it was run: as §1
EKVX = assay: Growth inhibition of human EKVX cells at 10 uM after 48 hrs by coulter counter method; details: read-out: GI; how it was run: as §1
NCI-H226 = assay: Growth inhibition of human NCI-H226 cells at 10 uM after 48 hrs by coulter counter method; details: NCI-H226, 48 h, read-out: GI; how it was run: as §1
NCI-H23 = assay: Growth inhibition of human NCI-H23 cells at 10 uM after 48 hrs by coulter counter method; details: NCI-H23, 48 h, read-out: GI; how it was run: as §1
NCI-H322M = assay: Growth inhibition of human NCI-H322M cells at 10 uM after 48 hrs by coulter counter method; details: read-out: GI; how it was run: as §1
NCI-H522 = assay: Growth inhibition of human NCI-H522 cells at 10 uM after 48 hrs by coulter counter method; details: NCI-H522, 48 h, read-out: GI; how it was run: as §1
HCT-116 = assay: Growth inhibition of human HCT116 cells at 10 uM after 48 hrs by coulter counter method; details: HCT-116, 48 h, read-out: GI; how it was run: as §1
HCT-15 = assay: Growth inhibition of human HCT15 cells at 10 uM after 48 hrs by coulter counter method; details: HCT-15, 48 h, read-out: GI; how it was run: as §1
HT-29 = assay: Growth inhibition of human HT-29 cells at 10 uM after 48 hrs by coulter counter method; details: HT-29, 48 h, read-out: GI; how it was run: as §1
KM12 = assay: Growth inhibition of human KM12 cells at 10 uM after 48 hrs by coulter counter method; details: KM12, 48 h, read-out: GI; how it was run: as §1
SF-268 = assay: Growth inhibition of human SF268 cells at 10 uM after 48 hrs by coulter counter method; details: SF-268, 48 h, read-out: GI; how it was run: as §1
SF-295 = assay: Growth inhibition of human SF295 cells at 10 uM after 48 hrs by coulter counter method; details: SF-295, 48 h, read-out: GI; how it was run: as §1
SNB-19 = assay: Growth inhibition of human SNB19 cells at 10 uM after 48 hrs by coulter counter method; details: SNB-19, 48 h, read-out: GI; how it was run: as §1
SNB-75 = assay: Growth inhibition of human SNB75 cells at 10 uM after 48 hrs by coulter counter method; details: SNB-75, 48 h, read-out: GI; how it was run: as §1
U-251 = assay: Growth inhibition of human U251 cells at 10 uM after 48 hrs by coulter counter method; details: U-251, 48 h, read-out: GI; how it was run: as §1
LOX IMVI = assay: Growth inhibition of human LOXIMVI cells at 10 uM after 48 hrs by coulter counter method; details: read-out: GI; how it was run: as §1
Malme-3M = assay: Growth inhibition of human MALME-3M cells at 10 uM after 48 hrs by coulter counter method; details: read-out: GI; how it was run: as §1
M14 = assay: Growth inhibition of human M14 cells at 10 uM after 48 hrs by coulter counter method; details: M14, 48 h, read-out: GI; how it was run: as §1
MDA-MB-435 = assay: Growth inhibition of human MDA-MB-435 cells at 10 uM after 48 hrs by coulter counter method; details: MDA-MB-435, 48 h, read-out: GI; how it was run: as §1
SK-MEL-2 = assay: Growth inhibition of human SK-MEL-2 cells at 10 uM after 48 hrs by coulter counter method; details: SK-MEL-2, 48 h, read-out: GI; how it was run: as §1
SK-MEL-28 = assay: Growth inhibition of human SK-MEL-28 cells at 10 uM after 48 hrs by coulter counter method; details: SK-MEL-28, 48 h, read-out: GI; how it was run: as §1
SK-MEL-5 = assay: Growth inhibition of human SK-MEL-5 cells at 10 uM after 48 hrs by coulter counter method; details: SK-MEL-5, 48 h, read-out: GI; how it was run: as §1
UACC-257 = assay: Growth inhibition of human UACC257 cells at 10 uM after 48 hrs by coulter counter method; details: UACC-257, 48 h, read-out: GI; how it was run: as §1
UACC-62 = assay: Growth inhibition of human UACC62 cells at 10 uM after 48 hrs by coulter counter method; details: UACC-62, 48 h, read-out: GI; how it was run: as §1
IGROV-1 = assay: Growth inhibition of human IGROV1 cells at 10 uM after 48 hrs by coulter counter method; details: IGROV-1, 48 h, read-out: GI; how it was run: as §1
OVCAR-8 = assay: Growth inhibition of human OVCAR8 cells at 10 uM after 48 hrs by coulter counter method; details: OVCAR-8, 48 h, read-out: GI; how it was run: as §1
NCI/ADR-RES = assay: Growth inhibition of human NCI/ADR-RES cells at 10 uM after 48 hrs by coulter counter method; details: read-out: GI; how it was run: as §1
786-0 = assay: Growth inhibition of human 786-0 cells at 10 uM after 48 hrs by coulter counter method; details: 786-0, 48 h, read-out: GI; how it was run: as §1
A498 = assay: Growth inhibition of human A498 cells at 10 uM after 48 hrs by coulter counter method; details: A498, 48 h, read-out: GI; how it was run: as §1
ACHN = assay: Growth inhibition of human ACHN cells at 10 uM after 48 hrs by coulter counter method; details: read-out: GI; how it was run: as §1
CAKI-1 = assay: Growth inhibition of human Caki1 cells at 10 uM after 48 hrs by coulter counter method; details: CAKI-1, 48 h, read-out: GI; how it was run: as §1
SN12C = assay: Growth inhibition of human SN12C cells at 10 uM after 48 hrs by coulter counter method; details: read-out: GI; how it was run: as §1
TK-10 = assay: Growth inhibition of human TK10 cells at 10 uM after 48 hrs by coulter counter method; details: TK-10, 48 h, read-out: GI; how it was run: as §1
UO-31 = assay: Growth inhibition of human UO31 cells at 10 uM after 48 hrs by coulter counter method; details: UO-31, 48 h, read-out: GI; how it was run: as §1
PC-3 = assay: Growth inhibition of human PC3 cells at 10 uM after 48 hrs by coulter counter method; details: PC-3, 48 h, read-out: GI; how it was run: as §1
MCF7 = assay: Growth inhibition of human MCF7 cells at 10 uM after 48 hrs by coulter counter method; details: MCF7, 48 h, read-out: GI; how it was run: as §1
BT-549 = assay: Growth inhibition of human BT549 cells at 10 uM after 48 hrs by coulter counter method; details: BT-549, 48 h, read-out: GI; how it was run: as §1
T47D = assay: Growth inhibition of human T47D cells at 10 uM after 48 hrs by coulter counter method; details: read-out: GI; how it was run: as §1
MDA-MB-468 = assay: Growth inhibition of human MDA-MB-468 cells at 10 uM after 48 hrs by coulter counter method; details: MDA-MB-468, 48 h, read-out: GI; how it was run: as §1

## NC1=CC(N)=NC2SC(c3ccc(Cl)cc3)=NN12 (centres undefined)
CCRF-CEM
  inhibition of growth at 10 µM: < 10%
HL-60(TB)
  inhibition of growth at 10 µM: 34.1%
K562
  inhibition of growth at 10 µM: 26.9%
MOLT-4
  inhibition of growth at 10 µM: 20.6%
SR
  inhibition of growth at 10 µM: 19.9%
A549
  inhibition of growth at 10 µM: < 10%
EKVX
  inhibition of growth at 10 µM: < 10%
NCI-H226
  inhibition of growth at 10 µM: 13.1%
NCI-H23
  inhibition of growth at 10 µM: < 10%
NCI-H322M
  inhibition of growth at 10 µM: < 10%
NCI-H522
  inhibition of growth at 10 µM: 19.9%
HCT-116
  inhibition of growth at 10 µM: < 10%
HCT-15
  inhibition of growth at 10 µM: < 10%
HT-29
  inhibition of growth at 10 µM: 11.8%
KM12
  inhibition of growth at 10 µM: < 10%
SF-268
  inhibition of growth at 10 µM: < 10%
SF-295
  inhibition of growth at 10 µM: < 10%
SNB-19
  inhibition of growth at 10 µM: < 10%
SNB-75
  inhibition of growth at 10 µM: < 10%
U-251
  inhibition of growth at 10 µM: < 10%
LOX IMVI
  inhibition of growth at 10 µM: < 10%
Malme-3M
  inhibition of growth at 10 µM: < 10%
M14
  inhibition of growth at 10 µM: < 10%
MDA-MB-435
  inhibition of growth at 10 µM: < 10%
SK-MEL-2
  inhibition of growth at 10 µM: 27.5%
SK-MEL-28
  inhibition of growth at 10 µM: 17.4%
SK-MEL-5
  inhibition of growth at 10 µM: < 10%
UACC-257
  inhibition of growth at 10 µM: < 10%
UACC-62
  inhibition of growth at 10 µM: < 10%
IGROV-1
  inhibition of growth at 10 µM: 22.3%
OVCAR-8
  inhibition of growth at 10 µM: < 10%
NCI/ADR-RES
  inhibition of growth at 10 µM: < 10%
786-0
  inhibition of growth at 10 µM: < 10%
A498
  inhibition of growth at 10 µM: < 10%
ACHN
  inhibition of growth at 10 µM: < 10%
CAKI-1
  inhibition of growth at 10 µM: < 10%
SN12C
  inhibition of growth at 10 µM: < 10%
TK-10
  inhibition of growth at 10 µM: < 10%
UO-31
  inhibition of growth at 10 µM: 21.9%
PC-3
  inhibition of growth at 10 µM: 14.3%
MCF7
  inhibition of growth at 10 µM: < 10%
BT-549
  inhibition of growth at 10 µM: < 10%
T47D
  inhibition of growth at 10 µM: < 10%
MDA-MB-468
  inhibition of growth at 10 µM: < 10%
